ChEMBL document CHEMBL4480389, “Chemoenzymatically synthesized ganglioside GM3 analogues with inhibitory effects on tumor cell growth and migration” (Eur J Med Chem, 2019)
Calls of active or inactive are those of the source. No cut-off for these calls is given here.

Tests used:
HCCLM3 = assay: Antimigratory activity against human HCCLM3 cells at 50 uM after 48 hrs by wound healing assay; assay type: functional, cell-based
Procedure, shortened: (§1)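 Near-confluent monolayers (1.5×10^5 cells per well, RPMI-1640 with 10% FBS) were scratched with a pipette tip and washed twice with serum-free medium. They were then exposed for 48 h to analogue in fresh FBS-containing medium, with DMSO medium as control. Wounds were photographed, and migration was expressed as % of 0 h (wound width at endpoint/width at 0 h). Done in triplicate.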

HCT-116 = assay: Antiproliferative activity against human HCT116 cells after 48 hrs by MTT assay; assay type: functional, cell-based; conditions: HCT-116, 48 h
Procedure, shortened: (§2)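 Cells were seeded at 8×10^3 per well in RPMI-1640 with 10% heat-inactivated FBS. They were treated for 48 h at 37 °C, 5% CO2 with 20, 200, 400 or 1000 μM analogue, or DMSO vehicle. MTT (5 mg/mL solution) was added for 4 h, and absorbance was read at 570 nm. Viability was taken relative to vehicle control, as means ± SD of three independent experiments.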

B16-F10 = assay: Antimigratory activity against mouse B16F10 cells at 6.25 to 12.5 uM after 12 hrs by wound healing assay
K562 = assay: Antiproliferative activity against human K562 cells after 48 hrs by MTT assay; assay type: functional, cell-based; conditions: K562, 48 h; procedure, shortened: as §2
B16 = assay: Antimigratory activity against mouse B16 cells at 6.25 to 12.5 uM after 48 hrs by wound healing assay; assay type: functional, cell-based; procedure, shortened: as §1

Compound	Activity (HCCLM3)	IC50 (HCT-116)	Activity (B16-F10)	IC50 (K562)	Activity (B16)
CCCCCCCCCCCCC/C=C/[C@@H](O)[C@@H](N)CO[C@@H]1O[C@H](CO[C@]2(C(=O)O)C[C@H](O)[C@@H](NC(C)=O)[C@H]([C@H](O)[C@H](O)CO)O2)[C@H](O)[C@H](O)[C@H]1O	Active	130 µM	Active	206 µM	Active
CCCCCCCCCCCCC/C=C/[C@@H](O)[C@H](CO[C@@H]1O[C@H](CO[C@]2(C(=O)O)C[C@H](O)[C@@H](NC(C)=O)[C@H]([C@H](O)[C@H](O)CO)O2)[C@H](O)[C@H](O)[C@H]1O)NC(=O)CCCCCCCCCCCCCCCCC	inactive	86.2 µM	Active	396 µM	Active
CCCCCCCCCCCCC/C=C/[C@@H](O)[C@H](CO[C@H]1O[C@H](CO[C@]2(C(=O)O)C[C@H](O)[C@@H](NC(C)=O)[C@H]([C@H](O)[C@H](O)CO)O2)[C@@H](O)[C@H](O)[C@@H]1O)NC(=O)CCCCCCCCCCCCCCCCC	inactive	64.2 µM	Active	160 µM	Active
CCCCCCCCCCCCC/C=C/[C@@H](O)[C@@H](N)CO[C@H]1O[C@H](CO[C@]2(C(=O)O)C[C@H](O)[C@@H](NC(C)=O)[C@H]([C@H](O)[C@H](O)CO)O2)[C@@H](O)[C@H](O)[C@@H]1O	Active	182 µM	Active	148 µM	Active
